Reference: ChEMBL document CHEMBL4699629, “N-Hydroxyformamide LpxC inhibitors, their in vivo efficacy in a mouse Escherichia coli infection model, and their safety in a rat hemodynamic assay” (Bioorg Med Chem, 2020)
pIC50: −log10 of the molar value. Values after ≈ are worked out from the molar mass of the structure shown.

Assays:
[1] = target: T1, UDP-3-O-acyl-N-acetylglucosamine deacetylase (Pseudomonas aeruginosa (strain ATCC 15692 / PAO1 / 1C / PRS 101 / LMG12228), UniProt P47205); assay: Displacement of fluorescent ligand from Pseudomonas aeruginosa LpxC measured after 30 mins by fluorescence anisotrophy assay
T1 sequence (P47205 whole entry): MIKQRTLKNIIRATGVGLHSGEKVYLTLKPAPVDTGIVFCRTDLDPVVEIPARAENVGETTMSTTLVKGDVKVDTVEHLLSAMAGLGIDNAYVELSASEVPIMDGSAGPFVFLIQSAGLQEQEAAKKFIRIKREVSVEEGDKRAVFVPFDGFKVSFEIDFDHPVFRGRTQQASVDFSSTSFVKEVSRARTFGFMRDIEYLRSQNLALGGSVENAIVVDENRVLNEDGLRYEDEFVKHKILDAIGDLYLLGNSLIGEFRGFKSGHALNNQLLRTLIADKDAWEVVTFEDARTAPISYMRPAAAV

[2] = Displacement of fluorescent ligand from Escherichia coli LpxC measured after 30 mins by fluorescence anisotrophy assay
Procedure, shortened: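 Well mixes of 2 nM ligand C ± 12.5 nM E. coli LpxC; inhibitor two-fold dilutions 10 µM to […]; 30 min ambient, anisotropy 540/590 nm; % inhibition vs no-enzyme min; Hill fit for IC50; artifact correction at high concentrations.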

[3] = tested on: Escherichia coli; assay: Antibacterial activity against Escherichia coli ATCC 25922 assessed as bacterial growth inhibition by CLSI based broth microdilution method; assay type: functional
Procedure, shortened: (§1)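 CLSI broth microdilution determination of MIC.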

[4] = tested on: Pseudomonas aeruginosa; assay: Antibacterial activity against Pseudomonas aeruginosa PAO1 assessed as bacterial growth inhibition by CLSI based broth microdilution method; assay type: functional; procedure, shortened: as §1
[5] = tested on: Klebsiella pneumoniae; assay: Antibacterial activity against Klebsiella pneumoniae ATCC 700603 assessed as bacterial growth inhibition by CLSI based broth microdilution method; assay type: functional; procedure, shortened: as §1
[6] = Chemical stability of the compound; assay type: physicochemical
[7] = Solubility of the compound in 2.5% dextrose in sodium acetate buffer at pH 5; assay type: physicochemical
[8] = Cmax in mouse at 200 mg/kg, sc; assay type: ADME, organism-based; design: route subcutaneous, dose 200 mg/kg; settings: in vivo
[9] = AUC in mouse at 200 mg/kg, sc; assay type: ADME, organism-based; design: dose 200 mg/kg; settings: in vivo
[10] = Observed clearance in mouse at 200 mg/kg, sc; assay type: ADME, organism-based; settings: in vivo
[11] = Volume of distribution in mouse at 200 mg/kg, sc; assay type: ADME, organism-based; settings: in vivo
[12] = Ratio of fAUC in mouse at 200 mg/kg, sc to MIC for antibacterial activity against Escherichia coli ARC6599 infected in cyclophosphamide-induced CD-1 mouse model of neutropenic thigh infection; assay type: ADME, organism-based; settings: in vivo
[13] = Protein binding in mouse plasma assessed as unbound fraction after 7 hrs by LC-MS/MS-based rapid equilibrium dialysis method; assay type: ADME, cell-free
Procedure, shortened: (§2)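 Rapid equilibrium dialysis: plasma spiked to 5 µM final, dialysed against PBS at 37 °C for 7 h with 400 rpm shaking; both chambers protein-precipitated with acetonitrile/0.1% formic acid containing carbutamide internal standard, quantified by LC-MS/MS. fu = buffer/sample peak area ratio; recovery accepted between 70 and 130%.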

[14] = Protein binding in rat plasma assessed as unbound fraction after 7 hrs by LC-MS/MS-based rapid equilibrium dialysis method; assay type: ADME, cell-free; procedure, shortened: as §2
[15] = tested on: Escherichia coli; assay: Antibacterial activity against Escherichia coli ARC6599 infected in cyclophosphamide-induced CD-1 mouse model of neutropenic thigh infection assessed as log10 reduction in CFU at 200 mg/kg, sc qd administered 2 hrs post-infection and measured after 24 hrs; assay type: functional
Procedure, shortened: (§3)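 Female CD-1 mice made neutropenic with cyclophosphamide IP, 150 mg/kg day -4 and 100 mg/kg day -1. Saline suspension from overnight plate, OD625 0.13, diluted; 100 µL i.m. into both rear thighs (actual 7.6×10^5 CFU/thigh). Dosing began 2 h post-infection, s.c. at 20 mL/kg in 5% DMSO plus 2.5% dextrose/20 mM acetate ([…]); 3 mice/group. Thighs harvested 26 h post-infection, homogenized in 2 mL saline, plated; mean and SD of log CFU.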

[16] = tested on: Escherichia coli; assay: Antibacterial activity against Escherichia coli ARC6599 infected in cyclophosphamide-induced CD-1 mouse model of neutropenic thigh infection assessed as log10 reduction in CFU at 200 mg/kg, sc bid administered 2 hrs post-infection and measured after 24 hrs; assay type: functional; procedure, shortened: as §3
[17] = target: Acetylcholinesterase (Homo sapiens, UniProt P22303); assay: Inhibition of human AchE expressed in HEK293 cells using acetylthiocholine as substrate by Ellman's method
Procedure, shortened: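 Purified recombinant enzyme in 0.1 M sodium phosphate pH 7.4 with 0.01% Triton X-100. Two-fold inhibitor dilutions from 300 µM to 0.29 µM plus zero, each held at 3% DMSO. Acetylthiocholine and Ellman's reagent added as a solution of 1.2 mM each; reaction started with 0.006 U/mL enzyme solution. A412 read every minute for 1 h, with a no-enzyme blank subtracted. Initial slopes give % inhibition; IC50 from a Hill-equation fit.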

[18] = tested on: Escherichia coli; assay: Antibacterial activity against Escherichia coli ARC6599 infected in sc dosed cyclophosphamide-induced CD-1 mouse model of neutropenic thigh infection assessed as reduction in CFU administered 2 hrs post-infection and measured after 24 hrs; assay type: functional, organism-based; procedure, shortened: as §3
[19] = Clearance in Sprague-Dawley rat at 90 mg/kg, iv administered as single bolus dose by HPLC analysis; assay type: ADME, organism-based; settings: in vivo
Procedure, shortened: (§4)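 Fasted male Sprague-Dawley rats given one IV tail-vein slow-push bolus of compound formulated at 90 mg/mL in 2.5% dextrose/20 mM acetate pH 5, 1 mL/kg; saphenous blood at selected times into K2EDTA for plasma.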

[20] = Volume of distribution at steady state in Sprague-Dawley rat at 90 mg/kg, iv administered as single bolus dose by HPLC analysis; assay type: ADME, organism-based; settings: in vivo, read-out: Vdss; procedure, shortened: as §4

Sequence of Acetylcholinesterase (P22303 whole entry): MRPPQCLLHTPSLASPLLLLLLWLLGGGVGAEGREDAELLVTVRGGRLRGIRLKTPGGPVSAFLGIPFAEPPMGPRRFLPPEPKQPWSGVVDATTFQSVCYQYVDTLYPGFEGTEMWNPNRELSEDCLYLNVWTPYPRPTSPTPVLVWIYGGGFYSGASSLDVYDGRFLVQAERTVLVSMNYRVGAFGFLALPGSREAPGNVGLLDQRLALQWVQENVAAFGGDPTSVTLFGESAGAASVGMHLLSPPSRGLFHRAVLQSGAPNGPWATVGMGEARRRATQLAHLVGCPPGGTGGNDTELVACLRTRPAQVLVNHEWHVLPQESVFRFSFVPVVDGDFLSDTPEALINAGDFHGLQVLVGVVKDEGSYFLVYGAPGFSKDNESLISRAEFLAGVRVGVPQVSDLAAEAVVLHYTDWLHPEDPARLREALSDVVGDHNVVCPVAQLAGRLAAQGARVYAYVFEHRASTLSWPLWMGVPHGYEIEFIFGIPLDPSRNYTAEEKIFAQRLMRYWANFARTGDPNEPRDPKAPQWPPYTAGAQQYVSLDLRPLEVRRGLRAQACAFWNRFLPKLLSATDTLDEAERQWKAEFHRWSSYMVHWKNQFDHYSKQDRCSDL

| Structure (SMILES) | pIC50 [1] | pIC50 [2] | MIC [3] | further results |
| --- | --- | --- | --- | --- |
| O=CN(O)CCn1ncc2cc(C#Cc3ccc(CN4CCOCC4)cc3)ccc21 | 7.19 | 7.55 | 4 µg/mL (≈ 9.89 µM) | – |
| CSC(Cn1nnc2cc(C#Cc3ccc(CN4CCOCC4)cc3)ccc21)N(O)C=O (stereo not drawn) | 8.89 | > 8.00 | 0.25 µg/mL (≈ 0.554 µM) | – |
| O=CN(O)CCCc1ccc(C#Cc2ccc(CN3CCOCC3)cc2)cc1 | 7.20 | 7.68 | 32 µg/mL (≈ 84.6 µM) | – |
| CCC(Cn1nnc2cc(C#Cc3ccc(CN4CCOCC4)cc3)ccc21)N(O)C=O (stereo not drawn) | 8.62 | > 8.00 | 1 µg/mL (≈ 2.31 µM) | – |
| O=CN(O)CCn1ccc2cc(C#Cc3ccc(CN4CCOCC4)cc3)ccc21 | 7.35 | 8.00 | 2 µg/mL (≈ 4.96 µM) | – |
| O=C(CNC(=O)c1ccc(C#Cc2ccc(CN3CCOCC3)cc2)cc1)NO | 7.20 | 7.68 | 16 µg/mL (≈ 40.7 µM) | MIC [4]: 64 µg/mL (≈ 163 µM); MIC [5]: > 64 µg/mL |
| O=CN(O)CCN1C(=O)Cc2cc(C#Cc3ccc(CN4CCOCC4)cc3)ccc21 | 6.77 | 7.60 | 4 µg/mL (≈ 9.54 µM) | – |
| O=CN(O)CCc1nnn2cc(C#Cc3ccc(CN4CCOCC4)cc3)ccc12 | 7.43 | 7.82 | 4 µg/mL (≈ 9.87 µM) | – |
| O=CN(O)CCc1nnc2cc(C#Cc3ccc(CN4CCOCC4)cc3)ccn12 | 6.55 | 7.27 | 16 µg/mL (≈ 39.5 µM) | – |
| CCOC(Cn1nnc2cc(C#Cc3ccc(CN4CCOCC4)cc3)ccc21)N(O)C=O (stereo not drawn) | 7.39 | 7.66 | 2 µg/mL (≈ 4.45 µM) | Stabilty [6]: Unstable |
| O=CN(O)CCn1ccc2nc(C#Cc3ccc(CN4CCOCC4)cc3)ccc21 | 6.00 | 6.77 | 32 µg/mL (≈ 79.1 µM) | – |
| O=CN(O)CCn1nnc2cc(C#Cc3ccc(CN4CCOCC4)cc3)ccc21 | 7.36 | 7.70 | 4 µg/mL (≈ 9.87 µM) | – |
| CC[C@@H]([C@@H](CC(C)O)c1n[nH]c2cc(C#Cc3ccc(CN4CCOCC4)cc3)ccc12)N(O)C=O (mixture of isomers) | 8.60 | > 8.00 | 1 µg/mL | MIC [4]: 16 µg/mL; MIC [5]: 32 µg/mL |
| C[C@@H](O)[C@H](NC(=O)c1ccc(C#Cc2ccc(CN3CCOCC3)cc2)cc1)C(=O)NO | – | > 8.00 | 0.13 µg/mL (≈ 0.297 µM) | MIC [4]: 1 µg/mL (≈ 2.29 µM); MIC [5]: 2 µg/mL (≈ 4.57 µM) |
| CC(Cn1nnc2cc(C#Cc3ccc(CN4CCOCC4)cc3)ccc21)N(O)C=O (stereo not drawn) | 7.85 | – | 2 µg/mL (≈ 4.77 µM) | – |
| O=CN(O)CCn1ccc2cc(C#Cc3ccc(CN4CCOCC4)cc3)ncc21 | 6.00 | 6.13 | 64 µg/mL (≈ 158 µM) | – |
| O=CN(O)CCn1cnc2cc(C#Cc3ccc(CN4CCOCC4)cc3)ccc21 | 5.96 | 7.09 | 16 µg/mL (≈ 39.6 µM) | – |
| COC(Cn1nnc2cc(C#Cc3ccc(CN4CCOCC4)cc3)ccc21)N(O)C=O (stereo not drawn) | 8.14 | > 8.00 | 0.25 µg/mL (≈ 0.574 µM) | Stabilty [6]: Unstable |
| CCC(Cc1n[nH]c2cc(C#Cc3ccc(CN4CCOCC4)cc3)ccc12)N(O)C=O (stereo not drawn) | 8.00 | 7.72 | 4 µg/mL (≈ 9.25 µM) | MIC [4]: > 64 µg/mL; MIC [5]: > 64 µg/mL |
| CCSC(Cn1nnc2cc(C#Cc3ccc(CN4CCOCC4)cc3)ccc21)N(O)C=O (stereo not drawn) | 8.27 | > 8.00 | 0.5 µg/mL (≈ 1.07 µM) | – |
| O=CN(O)C(CO)Cn1nnc2cc(C#Cc3ccc(CN4CCOCC4)cc3)ccc21 (stereo not drawn) | 7.21 | 7.38 | 2 µg/mL (≈ 4.59 µM) | – |
| CS[C@@H](Cn1nnc2cc(C#Cc3ccc(CN4CC5(C4)C[S+]([O-])C5)cc3)ccc21)N(O)C=O.O=C(O)C(F)(F)F | – | – | – | solubility [7]: > 200 mg/mL |
| CS[C@@H](Cn1nnc2cc(C#Cc3ccc(CN4CCOCC4)cc3)ccc21)N(O)C=O | > 9.00 | > 8.00 | 0.13 µg/mL (≈ 0.288 µM) | MIC [4]: 4 µg/mL (≈ 8.86 µM); MIC [5]: 4 µg/mL (≈ 8.86 µM); Cmax [8]: 21500 ng/mL; AUC [9]: 34800 ng·h/mL; CL [10]: 80 mL/min/kg; Vd [11]: 10.1 L/kg; fAUC/MIC [12]: 104; fraction unbound at 7 h [13]: 0.09; fraction unbound at 7 h [14]: 0.03; Activity [15]: 2 log10CFU; Activity [16]: >3.2 log10CFU; pIC50 [17]: 5.46; Activity [18]: Dose-dependent effect; clearance [19]: 33.3 mL/min/kg; Vd [20]: 0.58 L/kg |
| CS[C@H](Cn1nnc2cc(C#Cc3ccc(CN4CCOCC4)cc3)ccc21)N(O)C=O | 7.68 | 7.39 | 4 µg/mL (≈ 8.86 µM) | – |
